ChEMBL document CHEMBL1133685, “Synthesis of new 2,6-prolylxylidide analogues of tocainide as stereoselective blockers of voltage-gated Na(+) channels with increased potency and improved use-dependent activity” (J Med Chem, 2000)

What was measured:
[1] = Ratio of IC50 tonic block to IC50 phasic block; assay type: functional
[2] = Half maximal concentration for producing a tonic block in skeletal muscle fibers (block of sodium channel at resting conditions evaluated during infrequent depolarizing pulses); assay type: functional, tissue-based, Muscle tissue
Method in brief: (§1)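 Four-pool grease-gap voltage clamp on single skeletal muscle fibers; the central pool held external solution (mM: NaCl 77, choline Cl 38, CaCl2 1.8, KCl 2.5, Na2HPO4 2.15, NaH2PO4 0.85) with drug added. Recordings at 10 °C after 10 min equilibration, holding potential -100 mV, 10-ms test pulses to -20 mV. IC50 for I_Namax block came from a logistic fit of concentration-response data, 3-7 fibers per point, mean ± SEM.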

[3] = In vitro potential anti-myotonic activity as potency in phasic block in relation to tocainide (tocainide = 1); assay type: functional
Method in brief: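 Phasic block was measured at 10 Hz by voltage clamp of skeletal muscle fiber Na+ current at 10 °C, holding potential -100 mV, pulses to -20 mV. The IC50 came from a logistic concentration-response fit, and potency was expressed relative to tocainide (tocainide = 1).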

[4] = Half maximal concentration for producing a phasic block in skeletal muscle fibers (cumulative sodium current reduction at 10 Hz stimulations frequency); assay type: functional, tissue-based, Muscle tissue; method in brief: as §1

| Compound | Ratio [1] | IC50 [2] | Activity [3] | IC50 [4] |
| --- | --- | --- | --- | --- |
| Cc1cccc(C)c1NC(=O)[C@H](C)N [S-TOCAINIDE] | 2.4 | 520 µM | 1 | 220 µM |
| Cc1cccc(C)c1N(C)C(=O)[C@@H]1CCCN1 | 1.5 | 104 µM | 3 | 67 µM |
| Cc1cccc(C)c1N(C)C(=O)[C@@H]1CCCN1C | 1.4 | 286 µM | 1.1 | 198 µM |
| Cc1cccc(C)c1NC(=O)[C@@H]1CCCN1 | 5.2 | 230 µM | 5 | 44 µM |
| Cc1cccc(C)c1NC(=O)[C@@H](C)N [(R)-TOCAINIDE] | 2.1 | 580 µM | 1 | 270 µM |
| Cc1cccc(C)c1NC(=O)[C@H]1CCCN1C | 3 | 300 µM | 2.7 | 100 µM |
| Cc1cccc(C)c1NC(=O)[C@H]1CCCN1 | 8.5 | 110 µM | 21 | 13 µM |
| Cc1cccc(C)c1NC(=O)[C@@H]1CCCN1C | 3.4 | 106 µM | 8 | 28 µM |
| Cc1cccc(C)c1N(C)C(=O)[C@H]1CCCN1 | 1.6 | 340 µM | 1 | 217 µM |
| Cc1cccc(C)c1N(C)C(=O)[C@H]1CCCN1C | > 1.1 | > 500 µM | 0.6 | 440 µM |
